Data from ChEMBL document CHEMBL1153723, “Cytotoxic effects of cardiac glycosides in colon cancer cells, alone and in combination with standard chemotherapeutic drugs” (J Nat Prod, 2009).
pIC50: −log10 of the molar value. The source made the active and inactive calls. No cut-off for these calls is given here.

Key:
[1] = tested on: HT-29; experiment: Cytotoxicity against human HT-29 cells after 72 hrs by FMCA method relative to digoxin; assay type: functional
[2] = Cytotoxicity against human CC20 cells assessed as survival index at 10 uM after 72 hrs by FMCA method; assay type: functional; settings: CC20, 72 h, read-out: Survival
In short: (§1)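 Library screen by FMCA at a final 10 µM (10 mM DMSO stocks diluted in PBS); 5000 cells/well, 72 h at 37 °C, then fluorescein diacetate for 50 min with fluorescence at 485/520 nm. Survival index is well fluorescence as % of control wells after blank subtraction. QC required signal/blank >10 and CV <30% in control and blank wells.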

[3] = Cytotoxicity against human CC20 cells after 72 hrs by FMCA method; assay type: functional, cell-based; settings: CC20, 72 h
In short: (§2)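 FMCA: cells seeded at 5000/well onto compound plates at nine concentrations (1:2 serial dilutions in PBS from DMSO solutions), in duplicate, for 72 h at 37 °C. Then washed, given fluorescein diacetate for 50 min at 37 °C, and fluorescence read at 485/520 nm. HT29 and CC20 were grown in DMEM, HCT116 in McCoy's 5A. IC50 from nonlinear regression of log concentration–effect curves; three independent experiments, mean ± SEM.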

[4] = tested on: HCT-116; experiment: Cytotoxicity against human HCT116 cells after 72 hrs by FMCA method; assay type: functional, cell-based; settings: HCT-116, 72 h; in short: as §2
[5] = Cytotoxicity against human CC20 cells after 72 hrs by FMCA method relative to digoxin; assay type: functional
[6] = tested on: HCT-116; experiment: Cytotoxicity against human HCT116 cells after 72 hrs by FMCA method relative to digoxin; assay type: functional
[7] = tested on: HT-29; experiment: Cytotoxicity against human HT-29 cells assessed as survival index at 10 uM after 72 hrs by FMCA method; assay type: functional; settings: HT-29, 72 h, read-out: Survival; in short: as §1
[8] = tested on: HCT-116; experiment: Cytotoxicity against human HCT116 cells assessed as survival index at 10 uM after 72 hrs by FMCA method; assay type: functional; settings: HCT-116, 72 h, read-out: Survival; in short: as §1
[9] = tested on: HT-29; experiment: Cytotoxicity against human HT-29 cells after 72 hrs by FMCA method; assay type: functional, cell-based; settings: HT-29, 72 h; in short: as §2
[10] = tested on: MCF7; experiment: Inhibition of TNF-alpha-stimulated NF-kappaB translocation from cytoplasm to nucleus in human MCF7 cells at 0.4 to 10 uM; assay type: functional, cell-based
In short: (§3)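 NF-κB activation high-content kit run per manufacturer: TNF-α-stimulated cells treated at 0.4, 2 and 10 µM (or 0.2, 1 and 5 µM). Cytoplasm-to-nucleus translocation of NF-κB quantified by automated imaging (ArrayScan). TNF-α and bortezomib served as controls.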

[11] = Inhibition of Na+/K+ ATPase relative to digoxin
[12] = tested on: HT-29; experiment: Inhibition of TNF-alpha-stimulated NF-kappaB translocation from cytoplasm to nucleus in human HT-29 cells at 0.4 to 10 uM; assay type: functional, cell-based; in short: as §3
[13] = Cytotoxicity against human colon cancer cells after 72 hrs by FMCA method; assay type: functional, cell-based; settings: Primary cultures of tumor cells from patients
[14] = tested on: HeLa; experiment: Inhibition of TNF-alpha-stimulated NF-kappaB translocation from cytoplasm to nucleus in human HeLa cells at 0.4 to 10 uM; assay type: functional, cell-based; in short: as §3

| SMILES | Activity [1] | viability at 10 µM [2] | pIC50 [3] | pIC50 [4] | Activity [5] | Activity [6] | viability at 10 µM [7] | viability at 10 µM [8] | pIC50 [9] | inhibition [10] | Activity [11] | inhibition [12] | pIC50 [13] | inhibition [14] |
| --- | --- | --- | --- | --- | --- | --- | --- | --- | --- | --- | --- | --- | --- | --- |
| C[C@@H]1O[C@@H](O[C@H]2CC[C@]3(C=O)[C@H]4CC[C@]5(C)[C@@H](C6=CC(=O)OC6)CC[C@]5(O)[C@@H]4CC[C@]3(O)C2)[C@H](O)[C@H](O)[C@H]1O [CONVALLATOXIN] | 0.39 | 1% | > 7.40 | > 7.40 | 0.03 | 0.04 | 20% | 3% | 6.26 |  |  |  |  |  |
| CO[C@H]1C[C@H](O[C@H]2CC[C@]3(C=O)[C@H]4CC[C@]5(C)[C@@H](C6=CC(=O)OC6)CC[C@]5(O)[C@@H]4CC[C@]3(O)C2)O[C@H](C)[C@H]1O [CYMARIN] |  | 2% |  |  |  |  | 26% | 4% |  |  |  |  |  |  |
| C[C@@H]1CC[C@@]2(OC1)O[C@H]1[C@@H](O)[C@H]3[C@@H]4CC[C@H]5C[C@@H](O[C@@H]6O[C@H](CO)[C@H](O[C@@H]7O[C@H](CO)C(O)[C@H](O[C@@H]8OC[C@@H](O)[C@H](O)[C@H]8O)[C@H]7O[C@@H]7O[C@H](CO)[C@H](O)[C@H](O[C@@H]8O[C@H](CO)[C@@H](O)[C@H](O)[C@H]8O)[C@H]7O)[C@H](O)[C@H]6O)[C@H](O)C[C@]5(C)[C@H]4CC[C@]3(C)[C@H]1[C@@H]2C (stereo partly drawn) [DIGITONIN] |  | 88% | 5.02 | 5.06 |  |  | 74% | 62% | 5.25 |  |  |  |  |  |
| C[C@H]1O[C@@H](O[C@H]2[C@@H](O)C[C@H](O[C@H]3[C@@H](O)C[C@H](O[C@H]4CC[C@@]5(C)[C@H](CC[C@@H]6[C@@H]5CC[C@]5(C)[C@@H](C7=CC(=O)OC7)CC[C@]65O)C4)O[C@@H]3C)O[C@@H]2C)C[C@H](O)[C@@H]1O [DIGITOXIN] | 2.91 | 2% | 6.39 | 6.13 | 1.71 | 2.74 | 28% | 4% | 5.39 | inactive | 0.3 | inactive | 7.00 | inactive |
| C[C@H]1O[C@@H](O[C@H]2[C@@H](O)C[C@H](O[C@H]3[C@@H](O)C[C@H](O[C@H]4CC[C@@]5(C)[C@H](CC[C@@H]6[C@@H]5C[C@@H](O)[C@]5(C)[C@@H](C7=CC(=O)OC7)CC[C@]65O)C4)O[C@@H]3C)O[C@@H]2C)C[C@H](O)[C@@H]1O [DIGOXIN] | 1 | 1% | 6.62 | 6.57 | 1 | 1 | 24% | 4% | 5.85 | inactive | 1 | inactive | 7.00 | inactive |
| CC(=O)O[C@H]1CC[C@@]2(C)[C@H](CC[C@@H]3[C@@H]2CC[C@]2(C)[C@@H](C4=CC(=O)OC4)[C@@H](OC(C)=O)C[C@]32O)C1 [GITOXIGENIN DIACETATE] |  | 2% |  |  |  |  | 40% | 17% |  |  |  |  |  |  |
| C[C@]12CC[C@H](O)C[C@H]1CC[C@@H]1[C@@H]2CC[C@]2(C)[C@@H](C3=CC(=O)OC3)[C@@H](O)C[C@]12O [GITOXIGENIN] |  | 54% |  |  |  |  | 81% | 63% |  |  |  |  |  |  |
| CC(=O)O[C@H]1C[C@H](O[C@H]2[C@@H](O)C[C@H](O[C@H]3[C@@H](O)C[C@H](O[C@H]4CC[C@@]5(C)[C@H](CC[C@@H]6[C@@H]5C[C@@H](O)[C@]5(C)[C@@H](C7=CC(=O)OC7)CC[C@]65O)C4)O[C@@H]3C)O[C@@H]2C)O[C@H](C)[C@H]1O[C@@H]1O[C@H](CO)[C@@H](O)[C@H](O)[C@H]1O [LANATOSIDE C] |  | 2% |  |  |  |  | 40% | 5% |  |  |  |  |  |  |
| CO[C@H]1[C@H](O)[C@H](O[C@H]2CC[C@@]3(C)[C@H](CC[C@@H]4[C@@H]3CC[C@]3(C)[C@@H](C5=CC(=O)OC5)CC[C@]43O)C2)O[C@@H](C)[C@@H]1O [NERIIFOLIN] |  | 2% |  |  |  |  | 19% | 3% |  |  |  |  |  |  |
| CO[C@H]1C[C@H](O[C@H]2CC[C@@]3(C)[C@H](CC[C@@H]4[C@@H]3CC[C@]3(C)[C@@H](C5=CC(=O)OC5)[C@@H](OC(C)=O)C[C@]43O)C2)O[C@@H](C)[C@@H]1O [OLEANDRIN] | 0.31 | 2% | 7.05 | 7.10 | 0.38 | 0.3 | 20% | 3% | 6.36 | inactive | 0.42 | inactive |  | inactive |
| C[C@@H]1O[C@@H](O[C@H]2C[C@@H](O)[C@]3(CO)[C@H]4[C@H](O)C[C@]5(C)[C@@H](C6=CC(=O)OC6)CC[C@]5(O)[C@@H]4CC[C@]3(O)C2)[C@H](O)[C@H](O)[C@H]1O [OUABAIN] |  | 3% |  |  |  |  | 22% | 4% |  |  |  |  |  |  |
| CO[C@H]1[C@H](O)[C@H](O[C@H]2CC[C@@]3(C=O)[C@H](CC[C@@H]4[C@@H]3CC[C@]3(C)[C@@H](C5=CC(=O)OC5)CC[C@]43O)C2)O[C@@H](C)[C@@H]1O [PERUVOSIDE] |  | 2% |  |  |  |  | 24% | 3% |  |  |  |  |  |  |
| C[C@@H]1O[C@@H](O[C@@H]2C=C3CC[C@@H]4[C@H](CC[C@]5(C)[C@@H](c6ccc(=O)oc6)CC[C@]45O)[C@@]3(C)CC2)[C@H](O)[C@H](O)[C@H]1O [PROSCILLARIDIN] | 0.39 | 3% | > 6.52 | 7.22 | 0.21 | 0.22 | 18% | 1% | 6.26 |  | 0.054 |  |  |  |
| C[C@]12CC[C@H](O)C[C@H]1CC[C@@H]1[C@@H]2[C@H](O)C[C@]2(C)[C@@H](C3=CC(=O)OC3)CC[C@]12O [SARMENTOGENIN] |  | 4% |  |  |  |  | 63% | 26% |  |  |  |  |  |  |
| C[C@]12CC[C@H]3[C@@H](CC[C@]4(O)C[C@@H](O)CC[C@]34C=O)[C@@]1(O)CC[C@@H]2C1=CC(=O)OC1 [STROPHANTHIDIN] |  | 3% |  |  |  |  | 58% | 21% |  |  |  |  |  |  |
